Data on 39 molecules can be found in ChEMBL document CHEMBL3751804, “Carbazole-containing sulfonamides and sulfamides: Discovery of cryptochrome modulators as antidiabetic agents” (Bioorg Med Chem Lett, 2016).

Data set [1] has as its target T1, Period circadian protein homolog 2 (Homo sapiens) (UniProt O15055).
T1 sequence (whole entry): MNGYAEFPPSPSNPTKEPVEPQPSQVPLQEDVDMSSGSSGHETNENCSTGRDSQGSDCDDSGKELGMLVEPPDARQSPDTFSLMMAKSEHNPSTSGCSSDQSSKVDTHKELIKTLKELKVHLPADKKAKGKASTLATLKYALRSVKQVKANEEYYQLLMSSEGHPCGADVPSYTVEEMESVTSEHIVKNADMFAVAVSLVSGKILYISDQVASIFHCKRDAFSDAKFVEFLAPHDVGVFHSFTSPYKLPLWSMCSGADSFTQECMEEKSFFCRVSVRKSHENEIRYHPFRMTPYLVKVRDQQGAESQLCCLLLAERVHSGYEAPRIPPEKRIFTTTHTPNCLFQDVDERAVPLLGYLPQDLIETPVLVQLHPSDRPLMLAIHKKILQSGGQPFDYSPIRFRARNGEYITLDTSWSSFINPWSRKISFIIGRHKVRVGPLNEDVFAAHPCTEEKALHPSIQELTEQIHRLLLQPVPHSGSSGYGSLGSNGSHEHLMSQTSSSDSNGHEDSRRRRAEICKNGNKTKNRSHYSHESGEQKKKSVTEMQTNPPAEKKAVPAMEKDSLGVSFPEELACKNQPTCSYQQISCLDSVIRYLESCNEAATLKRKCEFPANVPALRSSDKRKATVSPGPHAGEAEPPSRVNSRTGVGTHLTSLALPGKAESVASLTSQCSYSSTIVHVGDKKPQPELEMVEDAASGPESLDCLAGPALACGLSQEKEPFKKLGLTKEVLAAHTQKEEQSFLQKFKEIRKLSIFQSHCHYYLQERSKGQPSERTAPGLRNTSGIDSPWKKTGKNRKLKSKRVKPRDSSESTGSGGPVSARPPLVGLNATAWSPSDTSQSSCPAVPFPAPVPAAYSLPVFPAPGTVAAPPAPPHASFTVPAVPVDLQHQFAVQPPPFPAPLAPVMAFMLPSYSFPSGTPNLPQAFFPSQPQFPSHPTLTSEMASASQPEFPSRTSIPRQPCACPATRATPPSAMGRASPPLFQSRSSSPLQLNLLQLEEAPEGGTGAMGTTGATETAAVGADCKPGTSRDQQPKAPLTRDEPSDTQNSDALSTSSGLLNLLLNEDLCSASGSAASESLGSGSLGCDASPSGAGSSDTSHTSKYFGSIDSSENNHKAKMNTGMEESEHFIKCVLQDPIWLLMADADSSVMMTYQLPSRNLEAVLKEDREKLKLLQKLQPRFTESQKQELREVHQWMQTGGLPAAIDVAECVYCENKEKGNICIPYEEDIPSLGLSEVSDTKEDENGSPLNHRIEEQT
The data set is described as follows: Reduction of amplitude effect of PER2 in human U2OS cells harboring Per2-dLuc luciferase reporter gene assessed as effects on circadian rhythms. The data set is classed as cell-based. The essentials: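 Human osteosarcoma U2OS cells carrying a Per2-dLuc luciferase reporter, treated continuously; circadian luminescence rhythm amplitude followed. 8-point threefold dilution series; EC50 taken as concentration giving 50% of the compound's own maximal response (titrations without plateau give no EC50).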

The nature of data set [2]: Mean plasma residence time in po dosed ICR mouse. The data set is classed as ADME, organism-based. The essentials:
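Male ICR mice dosed orally; plasma concentrations followed to derive mean plasma residence time (h).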

The next data set concerns Salmonella typhimurium. The data set is described as follows: Genotoxicity in Salmonella typhimurium by Ames assay. The data set is classed as toxicity, organism-based. Particulars: salmonella enterica subsp. enterica serovar typhimurium.
Data set [3] concerns the target Voltage-gated inwardly rectifying potassium channel KCNH2 (Homo sapiens, UniProt Q12809). The experiment in a line: Inhibition of human ERG.
The test system of a further data set is Mus musculus. The experiment in a line: Antidiabetic activity in diet-induced obese C57BL/6J mouse model assessed as reduction of glucose AUC at 100 mg/kg, qd for 7 days. The data set is classed as functional. More on the design: scale not given: the % may be the effect or the level left. The essentials: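 Diet-induced obese C57BL/6J mice (25 weeks old, high-fat diet for 19 weeks) dosed 100 mg/kg once daily for 7 days, then given an oral glucose tolerance test; glucose clearance expressed as percent reduction in glucose AUC.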

Voltage-gated inwardly rectifying potassium channel KCNH2, sequence (Q12809 whole entry): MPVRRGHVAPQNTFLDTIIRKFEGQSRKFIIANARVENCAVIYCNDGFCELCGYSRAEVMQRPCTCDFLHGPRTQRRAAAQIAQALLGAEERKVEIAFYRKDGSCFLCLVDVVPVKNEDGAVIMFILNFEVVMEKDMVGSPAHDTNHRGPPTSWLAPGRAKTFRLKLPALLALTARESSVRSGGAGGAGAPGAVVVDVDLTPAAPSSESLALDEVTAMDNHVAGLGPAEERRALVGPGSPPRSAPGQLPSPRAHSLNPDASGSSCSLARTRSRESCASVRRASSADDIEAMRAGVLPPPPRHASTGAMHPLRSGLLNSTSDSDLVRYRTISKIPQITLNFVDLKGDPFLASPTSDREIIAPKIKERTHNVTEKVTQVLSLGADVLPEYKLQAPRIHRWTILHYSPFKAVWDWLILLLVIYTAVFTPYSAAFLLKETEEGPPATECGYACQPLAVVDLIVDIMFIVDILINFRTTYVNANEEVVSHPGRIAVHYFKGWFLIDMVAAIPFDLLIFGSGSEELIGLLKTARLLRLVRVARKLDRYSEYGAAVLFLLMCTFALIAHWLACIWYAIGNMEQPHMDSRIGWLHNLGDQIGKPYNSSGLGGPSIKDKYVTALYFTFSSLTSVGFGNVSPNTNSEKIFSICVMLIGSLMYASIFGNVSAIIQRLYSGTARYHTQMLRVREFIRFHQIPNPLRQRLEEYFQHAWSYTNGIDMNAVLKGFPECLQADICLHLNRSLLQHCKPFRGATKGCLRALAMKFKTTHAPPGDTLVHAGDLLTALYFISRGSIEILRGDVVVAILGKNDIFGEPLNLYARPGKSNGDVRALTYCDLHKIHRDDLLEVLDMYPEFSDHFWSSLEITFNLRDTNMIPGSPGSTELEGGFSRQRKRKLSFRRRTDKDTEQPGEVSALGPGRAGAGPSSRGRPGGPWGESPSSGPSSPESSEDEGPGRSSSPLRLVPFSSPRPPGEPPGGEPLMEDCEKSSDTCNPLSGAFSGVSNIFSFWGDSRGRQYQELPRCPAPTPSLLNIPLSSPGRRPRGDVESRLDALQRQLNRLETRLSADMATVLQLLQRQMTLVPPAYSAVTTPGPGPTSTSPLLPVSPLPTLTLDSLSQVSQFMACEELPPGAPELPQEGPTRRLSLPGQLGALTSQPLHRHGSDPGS

Take `CS(=O)(=O)N(CC(O)Cn1c2ccccc2c2ccccc21)c1ccccc1` (stereo unspecified): the Activity result in data set [1] was “Dose-dependent effect”.
Same read-out and setting: with `CS(=O)(=O)N(CC(O)Cn1c2ccccc2c2ccccc21)C1CCOCC1` (stereo unspecified) the entry was “Dose-dependent effect”; with `COCCS(=O)(=O)N(Cc1ccco1)CC(O)Cn1c2ccccc2c2ccccc21` (stereo unspecified), “Dose-dependent effect”.
For the molecule `CS(=O)(=O)NCC(O)Cn1c2ccccc2c2ccccc21` (stereo unspecified), the mean residence time MRT in data set [2] came out at 1.92 h. In addition, the Activity entry in data set [1] is “Dose-dependent effect”.
On to `CC(C)CS(=O)(=O)N(Cc1ccco1)CC(O)Cn1c2ccccc2c2ccccc21` (stereo unspecified), for which the Activity result in data set [1] was “Dose-dependent effect”.
Regarding `O=S(=O)(C1CCCCC1)N(Cc1ccco1)CC(O)Cn1c2ccccc2c2ccccc21` (stereo unspecified), in data set [1], the Activity result is “Dose-dependent effect”.
The same measure, in the same setting: for `CS(=O)(=O)N(CC(O)Cn1c2ccccc2c2ccccc21)C1CC(F)(F)C1` (stereo unspecified) the value was “Dose-dependent effect”; for `O=S(=O)(C1CC1)N(Cc1ccco1)CC(O)Cn1c2ccccc2c2ccccc21` (stereo unspecified), “Dose-dependent effect”; for `CCCN(CC(O)Cn1c2ccccc2c2ccccc21)S(C)(=O)=O` (stereo unspecified), “Dose-dependent effect”.
On to `CS(=O)(=O)N(CC(O)Cn1c2ccccc2c2ccccc21)C1CCCC1` (stereo unspecified), for which the Activity result in data set [1] was “Dose-dependent effect”.
As to `CC(C)CN(CC(O)Cn1c2ccccc2c2ccccc21)S(C)(=O)=O` (stereo unspecified), in data set [1], the Activity entry was “Dose-dependent effect”.
As for `O=S1(=O)COCCN1CC(O)Cn1c2ccccc2c2ccccc21` (stereo unspecified), the Activity entry in data set [1] is “Dose-dependent effect”.
Take `CC(C)N(CC(O)Cn1c2ccccc2c2ccccc21)S(C)(=O)=O` (stereo unspecified): the Activity entry in data set [1] was “Dose-dependent effect”.
For the molecule `CS(=O)(=O)N(CC(O)Cn1c2ccccc2c2ccccc21)C1CC1` (stereo unspecified), in data set [1], the Activity result was “Dose-dependent effect”.
Same read-out and setting: for `CS(=O)(=O)N(CC(O)Cn1c2ccccc2c2ccccc21)C1CCC1` (stereo unspecified) the value was “Dose-dependent effect”; for `CS(=O)(=O)N(CC(O)Cn1c2ccccc2c2ccccc21)c1cccc(F)c1` (stereo unspecified), “Dose-dependent effect”; for `CCS(=O)(=O)N(Cc1ccco1)CC(O)Cn1c2ccccc2c2ccccc21` (stereo unspecified), “Dose-dependent effect”.
Same read-out and setting: with `O=S(=O)(Cc1ccccc1)N(Cc1ccco1)CC(O)Cn1c2ccccc2c2ccccc21` (stereo unspecified) the entry was “Dose-dependent effect”.
Same read-out and setting: with `CS(=O)(=O)N(CC(O)Cn1c2ccccc2c2ccccc21)c1ccccc1F` (stereo unspecified) the entry was “Dose-dependent effect”.
`CN(CC(O)Cn1c2ccccc2c2ccccc21)S(C)(=O)=O` (stereo unspecified) displayed an MRT in data set [2] of 3.01 h. Besides, in data set [1], the Activity entry was “Dose-dependent effect”.
Consider `O=S(=O)(c1ccccc1)N(Cc1ccco1)CC(O)Cn1c2ccccc2c2ccccc21` (stereo unspecified), for which the Activity entry in data set [1] is “Dose-dependent effect”.
Same read-out and setting: for `O=S1(=O)CCN1CC(O)Cn1c2ccccc2c2ccccc21` (stereo unspecified) the value was “Dose-dependent effect”.
Same read-out and setting: for `CN1CCN(CC(O)Cn2c3ccccc3c3ccccc32)S1(=O)=O` (stereo unspecified) the value was “Dose-dependent effect”; for `O=S1(=O)CCCCN1CC(O)Cn1c2ccccc2c2ccccc21` (stereo unspecified), “Dose-dependent effect”.
On the same count and under the same terms, with `CCCS(=O)(=O)N(Cc1ccco1)CC(O)Cn1c2ccccc2c2ccccc21` (stereo unspecified) the entry was “Dose-dependent effect”; with `CN1CCCN(CC(O)Cn2c3ccccc3c3ccccc32)S1(=O)=O` (stereo unspecified), “Dose-dependent effect”; with `CS(=O)(=O)N(CC(O)Cn1c2ccccc2c2ccccc21)C1COC1` (stereo unspecified), “Dose-dependent effect”.
As for `CCCCS(=O)(=O)N(Cc1ccco1)CC(O)Cn1c2ccccc2c2ccccc21` (stereo unspecified), the Activity entry in data set [1] is “Dose-dependent effect”.
`O=S1(=O)NCCCN1CC(O)Cn1c2ccccc2c2ccccc21` (stereo unspecified): the MRT in data set [2] worked out at 5.12 h. Further, the Activity result in data set [1] was “Dose-dependent effect”.
On to `CS(=O)(=O)N(CC(O)Cn1c2ccccc2c2ccccc21)C1CCC(F)(F)CC1` (stereo unspecified), for which, in data set [1], the Activity entry was “Dose-dependent effect”.
As for `CS(=O)(=O)N(CC(O)Cn1c2ccccc2c2ccccc21)c1ccc(F)cc1` (stereo unspecified), the Activity result in data set [1] was “Dose-dependent effect”.
The same measure, in the same setting: with `CS(=O)(=O)N(CC(O)Cn1c2ccccc2c2ccccc21)C1CCCCC1` (stereo unspecified) the entry was “Dose-dependent effect”.
Still for that read-out and setting: for `CCN(CC(O)Cn1c2ccccc2c2ccccc21)S(C)(=O)=O` (stereo unspecified) the value was “Dose-dependent effect”; for `CC(C)S(=O)(=O)N(Cc1ccco1)CC(O)Cn1c2ccccc2c2ccccc21` (stereo unspecified), “Dose-dependent effect”; for `COCCN(CC(O)Cn1c2ccccc2c2ccccc21)S(C)(=O)=O` (stereo unspecified), “Dose-dependent effect”.
Same read-out and setting: with `O=S(=O)(C1CCOC1)N(Cc1ccco1)CC(O)Cn1c2ccccc2c2ccccc21` (stereo unspecified) the entry was “Dose-dependent effect”; with `O=S1(=O)NCCN1CC(O)Cn1c2ccccc2c2ccccc21` (stereo unspecified), “Dose-dependent effect”.
Take `O=S1(=O)CCCN1CC(O)Cn1c2ccccc2c2ccccc21` (stereo unspecified): the figures for the Activity entry (with Salmonella typhimurium; in the data set on Mus musculus; in data set [1]) were “Non-toxic”, 41% and “Dose-dependent effect”, respectively. For the same molecule, the “inhibition (INH)” value in data set [3] is given as “Not Active”. This molecule displayed an MRT in data set [2] of 7.63 h.
With `CS(=O)(=O)N(Cc1ccccc1)CC(O)Cn1c2ccccc2c2ccccc21` (stereo unspecified), the Activity result in data set [1] is “Dose-dependent effect”.
